Key:
[1] = Cmax in fasting human interstitial-space fluid of skeletal muscle at 250 mg, po; assay type: ADME, organism-based, Muscle tissue; design: dose 250 mg, route oral
Outline: (§1)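 Healthy male volunteers aged 25-37 y, fasting; single oral 250 mg tablet after 60-min probe equilibration. Microdialysis probes in skeletal muscle and subcutaneous adipose tissue, perfused with Ringer's at 1.5 µl/min; dialysate and antecubital venous blood sampled every 20 min to 4 h, then every 30 min to 8 h. HPLC assay. Interstitial concentration = 100 x Cdialysate/recovery.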

[2] = Terminal half life in fasting human interstitial-space fluid of skeletal muscle at 250 mg, po; assay type: ADME, organism-based, Muscle tissue; conditions: read-out: beta t1/2 (converted); outline: as §1
[3] = Protein binding in human plasma at 500 mg, po bid for 3 to 5 days; assay type: ADME, organism-based; conditions: read-out: PPB (converted)
Outline: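 Plasma ultrafiltration done for each volunteer on samples taken 80 and 180 min post-dose, after both the single dose and at steady state. 300 µl aliquots spun through 5,000-MW-cutoff regenerated-cellulose filters at 5,000 x g, 30 min, ambient temperature. Ultrafiltrate concentrations corrected for 5% mean membrane binding. Binding (%) = 100 - 100 x Cultrafiltrate corr/Cplasma total.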

[4] = AUC (0 to 8 hrs) in human interstitial-space fluid of skeletal muscle at 500 mg, po, bid for 3 to 5 days; assay type: ADME, organism-based, Muscle tissue; design: dose 500 mg, time < 8 hr, route oral
Outline: (§2)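 Oral clarithromycin 500 mg b.i.d. for 3-5 days, starting 12 h after a single 250 mg dose; last dose given supervised on the morning of day 2 after a baseline blood draw and a 2-h trough dialysate. Sampling as on day 1: microdialysis of muscle and adipose tissue plus venous plasma over 8 h, HPLC. Dialysate concentrations corrected for individual recovery.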

[5] = Ratio of AUC (0 to 24 hrs) in human interstitial-space fluid of skeletal muscle to free AUC (0 to 24 hrs) in human plasma at 500 mg, po bid
[6] = Cmax in fasting human interstitial-space fluid of subcutaneous adipose tissue at 250 mg, po; assay type: ADME, organism-based; outline: as §1
[7] = Total clearance in human plasma at 500 mg, po, bid for 3 to 5 days; assay type: ADME, organism-based
[8] = AUC (0 to 24 hrs) in human plasma at 500 mg, po, bid for 3 to 5 days; assay type: ADME, organism-based; design: time < 24 hr, dose 500 mg, route oral; outline: as §2
[9] = Drug uptake in human adipose tissue assessed as in vivo drug recovery by microdialysis; assay type: ADME, organism-based
Outline: (§3)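 Retrodialysis after the 8-h sampling: clarithromycin 5 mg/liter added to the Ringer's perfusate (1.5 µl/min). Recovery (%) = 100 - 100 x Cdialysate/Cperfusate, taken as the mean of two measurements per subject, in muscle and adipose tissue probes.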

[10] = Tmax in human interstitial-space fluid of subcutaneous adipose tissue at 500 mg, po, bid for 3 to 5 days; assay type: ADME, organism-based; outline: as §2
Homo sapiens [11] = assay: Volume of distribution at terminal phase in fasting human plasma at 250 mg, po; assay type: ADME, organism-based; conditions: in vivo
Outline: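 Single oral 250 mg tablet given to fasting healthy male volunteers (n=7, 25–37 y). Venous plasma (lithium heparin) was sampled every 20 min over 0–4 h and every 30 min over 4–8 h, then analysed by reverse-phase HPLC. Vz = dose × F/(AUC0-∞ × kel), with bioavailability F set at 55%. AUC was calculated by the linear trapezoidal rule.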

[12] = Drug uptake in human Skeletal muscles assessed as in vivo drug recovery by microdialysis; assay type: ADME, organism-based, Muscle tissue; outline: as §3
Homo sapiens [13] = assay: Free Cmax in fasting human plasma at 250 mg, po; assay type: ADME, organism-based; conditions: in vivo
Outline: (§4)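 Free plasma concentrations obtained by applying each volunteer's measured protein binding to total plasma concentrations, measured by HPLC after the 250 mg single dose or the 500 mg b.i.d. steady-state dose, with sampling over 8 h.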

[14] = AUC (0 to 24 hrs) in human interstitial-space fluid of subcutaneous adipose tissue at 500 mg, po, bid for 3 to 5 days; assay type: ADME, organism-based; outline: as §2
[15] = Ratio of AUC (0 to 24 hrs) in fasting human interstitial-space fluid of subcutaneous adipose tissue to free AUC (0 to 24 hrs) in fasting human plasma at 250 mg, po; assay type: ADME, organism-based; conditions: read-out: Ratio AUC
Outline: (§5)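 AUC0-8, AUC0-12 and AUC0-24 by the linear trapezoidal rule. Values at 12 h and 24 h extrapolated as C8 x e^(-kel x t) from the 8-h concentration. At steady state, AUC0-24 = AUC0-12 x 2. Tissue-to-free-plasma ratios use free plasma AUC, from each subject's own protein binding.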

[16] = Terminal half life in human plasma unbound fraction at 500 mg, po, bid for 3 to 5 days; assay type: ADME, organism-based; conditions: read-out: beta t1/2 (converted); outline: as §4
[17] = AUC (0 to 8 hrs) in fasting human interstitial-space fluid of skeletal muscle at 250 mg, po; assay type: ADME, organism-based, Muscle tissue; design: time < 8 hr, dose 250 mg, route oral; outline: as §1
Homo sapiens [18] = assay: Free AUC (0 to 24 hrs) in human plasma at 500 mg, po, bid for 3 to 5 days; assay type: ADME, organism-based; conditions: in vivo; outline: as §4
Homo sapiens [19] = assay: Free Cmax in human plasma at 500 mg, po, bid for 3 to 5 days; assay type: ADME, organism-based; conditions: in vivo; outline: as §4
[20] = Terminal half life in fasting human plasma at 250 mg, po; assay type: ADME, organism-based; conditions: read-out: beta t1/2 (converted); outline: as §1
[21] = Terminal half life in fasting human interstitial-space fluid of subcutaneous adipose tissue at 250 mg, po; assay type: ADME, organism-based; conditions: read-out: beta t1/2 (converted); outline: as §1
Homo sapiens [22] = assay: Free AUC (0 to 8 hrs) in human plasma at 500 mg, po, bid for 3 to 5 days; assay type: ADME, organism-based; conditions: in vivo; outline: as §4
[23] = Ratio of AUC (0 to 24 hrs) in fasting human interstitial-space fluid of skeletal muscle to free AUC (0 to 24 hrs) in fasting human plasma at 250 mg, po; assay type: ADME, organism-based; conditions: read-out: Ratio AUC; outline: as §5
[24] = Terminal half life in fasting human plasma unbound fraction at 250 mg, po; assay type: ADME, organism-based; conditions: read-out: beta t1/2 (converted); outline: as §4
[25] = Terminal half life in human subcutaneous interstitial-space fluid of adipose tissue at 500 mg, po, bid for 3 to 5 days; assay type: ADME, organism-based; conditions: read-out: beta t1/2 (converted); outline: as §2
[26] = Tmax in fasting human interstitial-space fluid of subcutaneous adipose tissue at 250 mg, po; assay type: ADME, organism-based; outline: as §1

CC[C@H]1OC(=O)[C@H](C)[C@@H](O[C@H]2C[C@@](C)(OC)[C@@H](O)[C@H](C)O2)[C@H](C)[C@@H](O[C@@H]2O[C@H](C)C[C@H](N(C)C)[C@H]2O)[C@](C)(OC)C[C@@H](C)C(=O)[C@H](C)[C@@H](O)[C@]1(C)O [CLARITHROMYCIN]
Cmax [1]: 80 ng/mL | half-life [2]: 3.1 h | fraction unbound [3]: 0.231 | AUC at 8 h [4]: 920 ng·h/mL | Kp uu [5]: 0.41 | Cmax [6]: 70 ng/mL | CL/F [7]: 312 mL/min | AUC at 24 h [8]: 26800 ng·h/mL | Activity [9]: 57.7% | Tmax [10]: 4 h | Vbeta (Homo sapiens [11]): 94 L | Activity [12]: 54.3% | fCmax (Homo sapiens [13]): 0.31 mg/L | AUC [14]: 2220 ng·h/mL | Kp uu [15]: 0.29 | half-life [16]: 3.7 h | AUC(0-t) at 8 h [17]: 290 ng·h/mL | fAUC (Homo sapiens [18]): 5850 ng·h/mL | fCmax (Homo sapiens [19]): 0.58 mg/L | half-life [20]: 1.9 h | half-life [21]: 2.4 h | fAUC (Homo sapiens [22]): 2260 ng·h/mL | Kp uu [23]: 0.42 | half-life [24]: 1.9 h | half-life [25]: 3.4 h | Tmax [26]: 3 h

— ChEMBL document CHEMBL1154400, “Pharmacokinetics of single- and multiple-dose oral clarithromycin in soft tissues determined by microdialysis” (Antimicrob Agents Chemother, 2007)
